# Screens from PubChem BioAssay.
# An excerpt weighted towards active compounds, which were near 2.4% of everything screened.
# miR122 inh: miR-122 Renilla sensor signal increase in Huh7, primary screen, miR-122 inhibitor project, cell-based, single point, plate reader. activation (reporter increase), % at 12.5 µM. 0.3% of 340,000 active. Huh7 miR-122 Renilla luciferase sensor, 48 h; neutral wells = 0, positive control = 100. AID 602342, 2012;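 active = mean replicate activation score at least 90 and every replicate individually at or above 90; inconclusive = only one of the two criteria met; inactive = neither criterion met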;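 note: higher luciferase means less miR-122 activity so hits act as miR-122 inhibitors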
# HIV Env fusion: inhibitors of HIV-1 Env-driven cell-cell fusion, primary screen, HeLa-JRFL effector, CEM21 target cells, luciferase | 1.1% of 360,000 active | inhibition, % at 12.3 µM;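 active = mean replicate inhibition score of at least 50 and every replicate individually at or above 50; inconclusive = only one of the two criteria met; inactive = mean below 50 and not all replicates reaching 50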;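 note: 0% = plate neutral controls and 100% = maraviroc near 300 nM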
# Cneo AK release: Cryptococcus neoformans cell lysis inducers, primary screen, AK release luminescence, single concentration; lysis activity, % at 15 µM; C. neoformans lysis, adenylate kinase release luminescence, 4 h; normalised: neutral wells 0, clomiphene wells 100; 0.2% of 360,000 active;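 active = mean lysis activity across replicates of at least 80%, whatever share of replicates individually reach that level; inactive = mean lysis activity below 80%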
#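 Test system: log-phase Cryptococcus neoformans yeast cells. Input: 5 × 10^6 yeast cells/mL. Medium: fresh YPD growth medium. Doses: single dose. Incubation: static 4 h at 37 °C with compound, 1 h detection. Measured by: luminescent adenylate kinase detection reagent. Read-out: signal increase indicating cell lysis. Benchmarks: Clomiphene.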
# Rtt109 HAT inh: inhibitors of C. albicans Rtt109/Vps75 HAT, primary screen, biochemical, ThioGlo CoA-SH fluorescence, plate reader; AID 540336, 2011; purified Rtt109/Vps75, 4 h; inhibition, % at 34.9 µM; Histone acetyltransferase RTT109 (Candida albicans (strain SC5314 / ATCC MYA-2876)), …; 0.16% of 330,000 active;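 active = inhibition of at least 50% in every replicate; inconclusive = best replicate reaches 50% inhibition but some replicates fall short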
# Target sequence (Q5AAJ8 whole entry, looked up): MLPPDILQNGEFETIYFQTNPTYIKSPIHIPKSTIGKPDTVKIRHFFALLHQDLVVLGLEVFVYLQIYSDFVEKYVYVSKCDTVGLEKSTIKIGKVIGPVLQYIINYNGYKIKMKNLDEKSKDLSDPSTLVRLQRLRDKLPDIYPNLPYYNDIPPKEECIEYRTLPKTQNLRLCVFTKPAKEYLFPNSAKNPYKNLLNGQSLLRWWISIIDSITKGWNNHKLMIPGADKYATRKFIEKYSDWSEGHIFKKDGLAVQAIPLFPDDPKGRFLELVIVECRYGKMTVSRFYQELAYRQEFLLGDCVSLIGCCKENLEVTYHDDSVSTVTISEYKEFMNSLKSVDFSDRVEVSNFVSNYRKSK
# INS-1E GSIS act: GLuc luminescence reporter in INS-1E cells, primary screen for activators of glucose-dependent secretion of insulin; AID 743287, 2014; INS-1E GLuc reporter insulin secretion, 2-3 h; 0.61% of 370,000 active; activation, % at 16.6 µM;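 active = lowest replicate activation of at least 40%, so every replicate reaches that level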;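 note: 0% = median of neutral control wells and 100% = median of IBMX positive control wells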
# dFosB act: activators of delta FosB homodimer, primary screen, biochemical, fluorescence polarization, TAMRA-CDK5 oligo, single point; purified delta FosB; percent of positive-control signal above neutral wells; activation, % at 25 µM; 0.99% of 340,000 active;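 active = mean activation above about 17%, with every replicate also reaching it, limit read from the data, passing the limit was not always enough; inconclusive = only one of the two conditions met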
# Target sequence (P13346 whole entry, looked up): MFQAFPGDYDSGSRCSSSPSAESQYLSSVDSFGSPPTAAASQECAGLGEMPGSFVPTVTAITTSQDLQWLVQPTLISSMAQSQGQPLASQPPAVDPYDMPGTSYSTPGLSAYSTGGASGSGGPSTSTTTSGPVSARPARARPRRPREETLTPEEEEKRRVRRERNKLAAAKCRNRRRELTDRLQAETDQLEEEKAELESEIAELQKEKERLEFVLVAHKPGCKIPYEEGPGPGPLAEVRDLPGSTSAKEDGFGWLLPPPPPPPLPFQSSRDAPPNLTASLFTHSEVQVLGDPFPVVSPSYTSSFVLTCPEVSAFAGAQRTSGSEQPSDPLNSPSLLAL
# Active calls of the source: *; i = inactive; ? = inconclusive; / = no result given; + = active, no number; [ ] = remark or other dose.
SMILES,miR122 inh,HIV Env fusion,Cneo AK release,Rtt109 HAT inh,INS-1E GSIS act,dFosB act
O=C(C[C@@H]1CC[C@H](NC(=O)Cc2ccccn2)[C@H](CO)O1)NCCc1ccccc1,/,3[16.7 µM],81*,/,29,/
COc1ccc(C(C(=O)NC(C)(C)C)N(C[C@H]2CC[C@@H]([C@@H]3CC[C@H](CO)O3)O2)C(=O)c2ccccc2)cc1 (stereo not given in full),/,62*,-3,0,3,-2
C[C@@H]1CCCCO[C@@H](CN(C)Cc2ccncc2)[C@@H](C)CN([C@@H](C)CO)C(=O)c2cc(NC(=O)c3ccncc3)ccc2O1,-1[16.7 µM],-23[16.7 µM],89*,/,18,/
CCc1noc(C)c1C(=O)OCC(=O)c1ccc(OC)c(OC)c1,-7,/,3,10,16,-2
CCOc1ccc(CNC(=O)c2ccc(NC(=O)C3=CSCCO3)cc2)cc1,1,-11,1,-4,8,0
C[C@@H]1CN([C@@H](C)CO)C(=O)Cc2cc(N(C)C)ccc2O[C@@H]1CN(C)Cc1ccc(C(=O)Nc2ccccc2N)cc1,138*[16.7 µM],-267[16.7 µM],-12,/,11,/
CN(C)c1ccnc2c[cH-]cc12.[Fe].c1ccc(-[c-]2[c-](-c3ccccc3)[c-](-c3ccccc3)[c-](-c3ccccc3)[c-]2-c2ccccc2)cc1 (stereo not given),-1,57*,2,5,/,5
CCC(=O)N(C)C[C@H]1Oc2cc(-c3ccncc3)ccc2S(=O)(=O)N([C@H](C)CO)C[C@@H]1C,4[16.7 µM],-8[16.7 µM],0,/,26,/
O=C(OCc1nnc(-c2ccccc2)o1)c1cc([N+](=O)[O-])ccc1Cl,-9,19,2,-1,4,-9
Cc1ccc(Oc2nc3c(c(=O)n(Cc4ccccc4F)c(=O)n3C)n2C)cc1,3,56*,-1,-1,-17,-5
Cc1cc(/C=N/Nc2ccc([N+](=O)[O-])cn2)c(C)n1-c1ccccc1,-8,/,/,-15,/,22*
C[C@@H]1CN([C@H](C)CO)S(=O)(=O)c2ccc(C#CC3CC3)cc2O[C@@H]1CN(C)C,18[16.7 µM],25[16.7 µM],5,/,3,/
Cc1ccc(NC(=O)c2ccc([N+](=O)[O-])o2)c(C)c1,-6,-12,1,11,2,-13
Cc1nnc(N2CCCC(C(=O)NCc3cccc(F)c3)C2)c2nn(-c3ccccc3)c(C)c12 (stereo not given),9,18,-1,-3,12,-20
COc1ccc(S(=O)(=O)N2CCCCCC2)cc1NC(=O)c1c2c(nc3ccccc13)CCN(Cc1ccccc1)C2,24,65*,-4,-2,-40,?
C[C@H](CO)N1C[C@H](C)[C@@H](CN(C)Cc2ccc3c(c2)OCO3)Oc2c(NC(=O)Nc3ccccc3)cccc2C1=O,95*[16.7 µM],/,2,/,1,/
C[C@@H]1CCCCO[C@H](CN(C)C(=O)Cc2ccccc2)[C@H](C)CN([C@H](C)CO)C(=O)c2cc(NC(=O)c3ccccc3)ccc2O1,-3[16.7 µM],-1[16.7 µM],4,/,-33,/
CCN1CCCC1CNC(=O)c1ccc2c(c1)NC(=O)/C(=C\c1ccccc1Cl)S2 (stereo not given),-5,-19,1,/,-13,/
COc1ccc(CCn2ccc(O)c(Cc3c(F)cccc3Cl)c2=O)cc1OC,/,23,/,0,43*,-3
COc1ccc(CN(CC(=O)NC2CCCC2)C(=O)CN2C(=O)COc3ccccc32)cc1,/,-8,-2,10,5,1
Cc1noc(C)c1NC(=O)N(C)C[C@H]1Oc2c(NC(=O)CCCCCC(=O)Nc3ccccc3N)cccc2C(=O)N([C@H](C)CO)C[C@@H]1C,/,/,/,/,3,/
C#CCOCCOCCOCCNc1nc(N2CCN(C(=O)C([C@@H](C)O)n3cc([C@@H](N)CCCCN)nn3)CC2)nc(N2CCN(C(=O)[C@H](CCCCN)n3cc([C@@H](N)CC(N)=O)nn3)CC2)n1 (stereo not given in full),/,/,-1,91*,/,16
CC1CCN(S(=O)(=O)c2ccc(NC(=O)Cc3ccc(S(=O)(=O)N4CCOCC4)s3)cc2)CC1,14,61*,-1,-5,-28,-2
CC(C)C[C@@]12C(=O)N(c3cccc(Br)c3)C(=O)N1[C@H](c1ccc(Cl)cc1)[C@@H]1C(=O)N(C3CCCCC3)C(=O)[C@@H]12,/,70*,-3,1,-2,1
COCc1nnc(NC(=O)CCN2C(=O)c3ccccc3C2=O)s1,4,-14,-4,3,9,3
SMILES,miR122 inh,HIV Env fusion,Cneo AK release,Rtt109 HAT inh,INS-1E GSIS act,dFosB act
O=C(NCc1cccnc1)Nc1ccc(Cl)cc1Cl,4,57*,2,-3,9,3
COc1cc2c(cc1OC)C1=C(C#N)CC/C(=N\S(=O)(=O)c3ccccc3)N1CC2,-2,-19,-4,-5,27,-13
CCN(CC(=O)Nc1ccccc1OC)C(=O)C1CCCC1,/,3,-1,7,68*,2
COc1ccc(S(=O)(=O)N[C@H]2C=C[C@H](CC(=O)N3CCN(c4ccccc4)CC3)O[C@@H]2CO)cc1,/,59*[16.7 µM],2,/,-15,/
CN1C=C/C(=C\c2cc[n+](C)c3ccccc23)c2ccccc21,0,46,-1,-16,3,38*
COc1ccccc1/C=C/c1nc(S(=O)(=O)c2ccccc2)c(NCCN(C)C)o1,/,4,6,9,17,-1
C[C@H]1CN([C@@H](C)CO)S(=O)(=O)c2ccc(C#CC3(O)CCCC3)cc2O[C@@H]1CN(C)C(=O)Cc1ccncc1,/,-13[16.7 µM],0,/,25,/
COc1ccc2c3c([nH]c2c1)[C@H](CO)N(C(=O)c1ccccn1)CC31CCN(C(=O)C2CCC2)CC1,/,/,/,/,-11,/
C[C@@H]1CCCCO[C@H](CN(C)C(=O)NC2CCCCC2)[C@@H](C)CN([C@H](C)CO)C(=O)c2cc(NC(=O)Nc3ccccc3)ccc2O1,11[16.7 µM],0[16.7 µM],1,/,-3,/
O=C(C[C@H]1C=C[C@@H](NC(=O)Nc2ccccc2F)[C@@H](CO)O1)NCc1ccc(Cl)cc1,/,72*[16.7 µM],-6,/,-10,/
CCCNC(=O)N1CC2(CN(CC3CCOCC3)C2)c2c([nH]c3cc(OC)ccc23)[C@H]1CO,/,/,/,/,5,/
COc1ccc2c3c([nH]c2c1)[C@@H](CO)N(CC1CC1)CC31CN(C(=O)Nc2cccc(F)c2)C1,/,/,/,/,3,/
CCc1cc2c(=O)c(-c3nc4ccccc4n3C)c(C)oc2c(CN2CCN(CCO)CC2)c1O,-5,/,2,4,13,-1
CO[C@H]1CN(C)C(=O)c2cc(NC(=O)NC(C)C)ccc2OC[C@H](C)N(Cc2cncnc2)C[C@@H]1C,-16[16.7 µM],-10[16.7 µM],-5,/,2,/
N#Cc1nccnc1S(=O)(=O)c1cccs1,/,10,/,/,134*,/
C[C@@H]1CCCCO[C@@H](CN(C)Cc2ccc3c(c2)OCO3)[C@@H](C)CN([C@H](C)CO)C(=O)c2cc(NC(=O)CCCCCC(=O)Nc3ccccc3N)ccc2O1,/,/,/,/,-4,/
CCNC(=O)C[C@H]1CC[C@@H]2[C@@H](COc3ccc(NC(=O)Nc4cccc(OC)c4)cc3C(=O)N2C)O1,13[16.7 µM],59*[16.7 µM],-5,/,-3,/
